In ChEMBL document CHEMBL4138242, “Synthesis and antibacterial evaluation of novel cationic chalcone derivatives possessing broad spectrum antibacterial activity” (Eur J Med Chem, 2018):
The source made the active and inactive calls.

How the values were obtained:
Staphylococcus aureus [1] = assay: Antibacterial activity against methicillin-resistant Staphylococcus aureus clinical isolate 1-may after 16 to 20 hrs by broth microdilution method; format: functional
How it was run: (§1)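 CLSI broth microdilution in Mueller-Hinton broth. A 4-6 h culture was diluted to about 10⁶ CFU/mL and mixed 1:1 with compound dilutions prepared at 256 to 0.5 µg/mL from aqueous stocks. Plates were incubated at 37 °C for 16-20 h and read visually for MIC. Each concentration was run in duplicate, and the experiment was repeated at least twice. Vancomycin and meropenem were comparators.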

Escherichia coli [2] = assay: Antibacterial activity against drug-resistant NDM1 producing Escherichia coli clinical isolate EC-14-54 after 16 to 20 hrs by broth microdilution method; format: functional; how it was run: as §1
Klebsiella pneumoniae [3] = assay: Antibacterial activity against drug-resistant carbapenemase producing Klebsiella pneumoniae clinical isolate KP-14-8 after 16 to 20 hrs by broth microdilution method; format: functional; how it was run: as §1
Staphylococcus aureus [4] = assay: Antibacterial activity against Staphylococcus aureus ATCC 29213 after 16 to 20 hrs by broth microdilution method; format: functional
How it was run: (§2)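 Broth microdilution per CLSI. Bacteria grown 4-6 h (about 10⁸ CFU/mL), then diluted to about 10⁶ CFU/mL. Medium: Mueller-Hinton broth, except Luria-Bertani broth for E. coli. Compounds in sterile water, twofold series 256-0.5 µg/mL, mixed 1:1 with inoculum, 37 °C for 16-20 h. MIC is the lowest concentration without visible growth. Duplicate wells; experiment repeated at least twice.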

Escherichia coli [5] = assay: Antibacterial activity against drug-resistant NDM1 producing Escherichia coli clinical isolate Ecl-14-58 after 16 to 20 hrs by broth microdilution method; format: functional; how it was run: as §1
Staphylococcus aureus [6] = assay: Induction of inner membrane permeabilization in Staphylococcus aureus ATCC 29213 at 10 to 20 ug/ml measured every 2 mins for 12 mins by propidium iodide staining-based fluorescence assay; format: functional, organism-based
How it was run: (§3)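 Mid-log cells (~10⁸ CFU/mL) were suspended in PBS (S. aureus) or HEPES/glucose/KCl (E. coli). They were preincubated with propidium iodide for 30 min (S. aureus) or 40 min (E. coli), and baseline fluorescence was read for 8 min. Compound was added to 20 µg/mL final, and fluorescence (ex 535/em 617 nm) was read every 2 min for 12 min.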

Klebsiella pneumoniae [7] = assay: Antibacterial activity against drug-resistant carbapenemase producing Klebsiella pneumoniae clinical isolate KP-14-2 after 16 to 20 hrs by broth microdilution method; format: functional; how it was run: as §1
Staphylococcus aureus [8] = assay: Antibacterial activity against methicillin-resistant Staphylococcus aureus clinical isolate 0906202 after 16 to 20 hrs by broth microdilution method; format: functional; how it was run: as §1
Escherichia coli [9] = assay: Antibacterial activity against drug-resistant NDM1 producing Escherichia coli clinical isolate Ecl-14-56 after 16 to 20 hrs by broth microdilution method; format: functional; how it was run: as §1
Klebsiella pneumoniae [10] = assay: Antibacterial activity against drug-resistant carbapenemase producing Klebsiella pneumoniae clinical isolate KP-14-4 after 16 to 20 hrs by broth microdilution method; format: functional; how it was run: as §1
Escherichia coli [11] = assay: Antibacterial activity against drug-resistant NDM1 producing Escherichia coli clinical isolate CF-15-61 after 16 to 20 hrs by broth microdilution method; format: functional; how it was run: as §1
Staphylococcus aureus [12] = assay: Induction of cytoplasmic membrane depolarization in Staphylococcus aureus ATCC 29213 at 10 to 20 ug/ml measured every 2 mins for 12 mins by DiSC35 dye-based fluorescence assay; format: functional, organism-based
How it was run: (§4)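 Mid-log cells (~10⁸ CFU/mL) were suspended in PBS (S. aureus) or HEPES/glucose/KCl with EDTA (E. coli). They were preloaded with DiSC3(5) for 30 min (S. aureus) or 40 min (E. coli), and baseline fluorescence was read for 8 min. Compound was added to 20 µg/mL final, and fluorescence (ex 622/em 670 nm) was read every 2 min for 12 min. Water served as control.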

Escherichia coli [13] = assay: Antibacterial activity against drug-resistant NDM1 producing Escherichia coli clinical isolate KP-13-58 after 16 to 20 hrs by broth microdilution method; format: functional; how it was run: as §1
Klebsiella pneumoniae [14] = assay: Antibacterial activity against drug-resistant carbapenemase producing Klebsiella pneumoniae clinical isolate KP-14-5 after 16 to 20 hrs by broth microdilution method; format: functional; how it was run: as §1
Escherichia coli [15] = assay: Induction of cytoplasmic membrane depolarization in Escherichia coli ATCC 25922 at 10 to 20 ug/ml measured every 2 mins for 12 mins by DiSC35 dye-based fluorescence assay; format: functional, organism-based; how it was run: as §4
Klebsiella pneumoniae [16] = assay: Antibacterial activity against drug-resistant carbapenemase producing Klebsiella pneumoniae clinical isolate KP-14-45 after 16 to 20 hrs by broth microdilution method; format: functional; how it was run: as §1
Staphylococcus aureus [17] = assay: Antibacterial activity against methicillin-resistant Staphylococcus aureus clinical isolate 0831010 after 16 to 20 hrs by broth microdilution method; format: functional; how it was run: as §1
Staphylococcus aureus [18] = assay: Antibacterial activity against methicillin-resistant Staphylococcus aureus clinical isolate 1105183 cono7 after 16 to 20 hrs by broth microdilution method; format: functional; how it was run: as §1
Staphylococcus aureus [19] = assay: Antibacterial activity against methicillin-resistant Staphylococcus aureus clinical isolate 1207007 after 16 to 20 hrs by broth microdilution method; format: functional; how it was run: as §1
[20] = Hemolytic activity in sheep RBC after 1 hr; format: ADME, cell-based, Ovis aries, Erythrocyte; conditions: sheep red blood cells (erythrocytes)
How it was run: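 Sheep red blood cells (150 µL suspension) mixed with 50 µL of compound dilutions (5120-10 µg/mL), 1 h at 37 °C, then centrifuged. Supernatant read at 540 nm. Percent hemolysis calculated relative to RBC-only control (0%) and 0.1% Triton X-100 (100%).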

Escherichia coli [21] = assay: Antibacterial activity against drug-resistant NDM1 producing Escherichia coli clinical isolate Ecl-13-62 after 16 to 20 hrs by broth microdilution method; format: functional; how it was run: as §1
Staphylococcus aureus [22] = assay: Antibacterial activity against methicillin-resistant Staphylococcus aureus clinical isolate 20130911034sau after 16 to 20 hrs by broth microdilution method; format: functional; how it was run: as §1
Klebsiella pneumoniae [23] = assay: Antibacterial activity against drug-resistant carbapenemase producing Klebsiella pneumoniae clinical isolate KP-13-55 after 16 to 20 hrs by broth microdilution method; format: functional; how it was run: as §1
Escherichia coli [24] = assay: Antibacterial activity against Escherichia coli ATCC 25922 after 16 to 20 hrs by broth microdilution method; format: functional; how it was run: as §2
Escherichia coli [25] = assay: Antibacterial activity against drug-resistant NDM1 producing Escherichia coli clinical isolate 1460 after 16 to 20 hrs by broth microdilution method; format: functional; how it was run: as §1
Staphylococcus aureus [26] = assay: Antibacterial activity against methicillin-resistant Staphylococcus aureus clinical isolate 1208143 after 16 to 20 hrs by broth microdilution method; format: functional; how it was run: as §1
Escherichia coli [27] = assay: Antibacterial activity against drug-resistant NDM1 producing Escherichia coli clinical isolate EA-14-61 after 16 to 20 hrs by broth microdilution method; format: functional; how it was run: as §1
Klebsiella pneumoniae [28] = assay: Antibacterial activity against drug-resistant carbapenemase producing Klebsiella pneumoniae clinical isolate EC-13-23 after 16 to 20 hrs by broth microdilution method; format: functional; how it was run: as §1
Klebsiella pneumoniae [29] = assay: Antibacterial activity against drug-resistant carbapenemase producing Klebsiella pneumoniae clinical isolate KP-13-54 after 16 to 20 hrs by broth microdilution method; format: functional; how it was run: as §1
Escherichia coli [30] = assay: Antibacterial activity against drug-resistant NDM1 producing Escherichia coli clinical isolate CF-13-61 after 16 to 20 hrs by broth microdilution method; format: functional; how it was run: as §1
Klebsiella pneumoniae [31] = assay: Antibacterial activity against drug-resistant carbapenemase producing Klebsiella pneumoniae clinical isolate KP-14-3 after 16 to 20 hrs by broth microdilution method; format: functional; how it was run: as §1
Escherichia coli [32] = assay: Antibacterial activity against drug-resistant NDM1 producing Escherichia coli clinical isolate EC-13-49 after 16 to 20 hrs by broth microdilution method; format: functional; how it was run: as §1
Escherichia coli [33] = assay: Antibacterial activity against drug-resistant NDM1 producing Escherichia coli clinical isolate SM-15-84 after 16 to 20 hrs by broth microdilution method; format: functional; how it was run: as §1
Enterococcus faecalis = assay: Antibacterial activity against Enterococcus faecalis ATCC 29212 after 16 to 20 hrs by broth microdilution method; format: functional; how it was run: as §2
Staphylococcus aureus [34] = assay: Antibacterial activity against methicillin-resistant Staphylococcus aureus clinical isolate 1104060 after 16 to 20 hrs by broth microdilution method; format: functional; how it was run: as §1
Klebsiella pneumoniae [35] = assay: Antibacterial activity against drug-resistant carbapenemase producing Klebsiella pneumoniae clinical isolate KP-14-18 after 16 to 20 hrs by broth microdilution method; format: functional; how it was run: as §1
Klebsiella pneumoniae [36] = assay: Antibacterial activity against drug-resistant carbapenemase producing Klebsiella pneumoniae clinical isolate KP-13-45 after 16 to 20 hrs by broth microdilution method; format: functional; how it was run: as §1
Escherichia coli [37] = assay: Antibacterial activity against drug-resistant NDM1 producing Escherichia coli clinical isolate Ecl-14-59 after 16 to 20 hrs by broth microdilution method; format: functional; how it was run: as §1
Salmonella enterica = assay: Antibacterial activity against Salmonella enterica ATCC 13076 after 16 to 20 hrs by broth microdilution method; format: functional; how it was run: as §2
Escherichia coli [38] = assay: Induction of inner membrane permeabilization in Escherichia coli ATCC 25922 at 10 to 20 ug/ml measured every 2 mins for 12 mins by propidium iodide staining-based fluorescence assay; format: functional, organism-based; how it was run: as §3
Klebsiella pneumoniae [39] = assay: Antibacterial activity against drug-resistant carbapenemase producing Klebsiella pneumoniae clinical isolate KP-14-1 after 16 to 20 hrs by broth microdilution method; format: functional; how it was run: as §1
Staphylococcus aureus [40] = assay: Antibacterial activity against methicillin-resistant Staphylococcus aureus clinical isolate 20131012632sau after 16 to 20 hrs by broth microdilution method; format: functional; how it was run: as §1
Staphylococcus aureus [41] = assay: Ratio of MIC for Staphylococcus aureus ATCC 29213 after 20 passages to MIC for Staphylococcus aureus ATCC 29213 before 20 passages; format: functional
How it was run: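 The MIC was first measured by broth microdilution. Cells grown at MIC/2 were then carried into a fresh MIC assay after each 24 h, repeated over 20 serial passages. Norfloxacin (S. aureus) and colistin (E. coli) served as control antibiotics. Resistance was defined as a >4-fold rise over the original MIC.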

Staphylococcus aureus [42] = assay: Bactericidal activity against Staphylococcus aureus ATCC 29213 at 6 times MIC after 6 hrs by time-kill assay; format: functional, organism-based
How it was run: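 An overnight culture was diluted 1:10,000 in MHB and grown at 37 °C and 225 rpm for 2 h or 5 h. It was then challenged in tubes at 6× and 8× MIC, with vancomycin (6 µg/mL) as comparator. At intervals, aliquots were pelleted, resuspended in PBS, and tenfold dilutions plated on MHA overnight at 37 °C to give CFU/mL. Biological replicates were run.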

CCCCCCCC[N+](C)(C)CC(=O)Nc1ccc(C(=O)/C=C/c2ccc(OC)cc2)cc1.[Cl-]
1 µg/mL: MIC (Staphylococcus aureus [1]) | MIC (Staphylococcus aureus [4]) | MIC (Staphylococcus aureus [8]) | MIC (Escherichia coli [13]) | MIC (Staphylococcus aureus [18]) | MIC (Staphylococcus aureus [22]) | MIC (Staphylococcus aureus [26])
16 µg/mL: MIC (Klebsiella pneumoniae [16]) | MIC (Klebsiella pneumoniae [23]) | MIC (Escherichia coli [33]) | MIC (Klebsiella pneumoniae [35])
8 µg/mL: MIC (Klebsiella pneumoniae [3]) | MIC (Escherichia coli [5]) | MIC (Escherichia coli [9]) | MIC (Escherichia coli [11]) | MIC (Klebsiella pneumoniae [14]) | MIC (Escherichia coli [21]) | MIC (Escherichia coli [25]) | MIC (Escherichia coli [27]) | MIC (Klebsiella pneumoniae [28]) | MIC (Klebsiella pneumoniae [29]) | MIC (Klebsiella pneumoniae [31]) | MIC (Staphylococcus aureus [34]) | MIC (Klebsiella pneumoniae [36]) | MIC (Escherichia coli [37]) | MIC (Klebsiella pneumoniae [39])
4 µg/mL: MIC (Escherichia coli [2]) | MIC (Klebsiella pneumoniae [10]) | MIC (Escherichia coli [24]) | MIC (Escherichia coli [32]) | MIC (Salmonella enterica) | MIC (Staphylococcus aureus [40])
0.5 µg/mL: MIC (Staphylococcus aureus [17]) | MIC (Staphylococcus aureus [19])
124 µg/mL: HC50 at 1 h [20]
active: Activity (Staphylococcus aureus [6]) | Activity (Staphylococcus aureus [12]) | Activity (Escherichia coli [15]) | Activity (Escherichia coli [38])
32 µg/mL: MIC (Escherichia coli [30])
2 µg/mL: MIC (Klebsiella pneumoniae [7]) | MIC (Enterococcus faecalis)

CCn1cc(C(=O)O)c(=O)c2cc(F)c(N3CCNCC3)cc21 [NORFLOXACIN]
256: Ratio (Staphylococcus aureus [41])

CN[C@H](CC(C)C)C(=O)N[C@H]1C(=O)N[C@@H](CC(N)=O)C(=O)N[C@H]2C(=O)N[C@H]3C(=O)N[C@H](C(=O)N[C@H](C(=O)O)c4cc(O)cc(O)c4-c4cc3ccc4O)[C@H](O)c3ccc(c(Cl)c3)Oc3cc2cc(c3O[C@@H]2O[C@H](CO)[C@@H](O)[C@H](O)[C@H]2O[C@H]2C[C@](C)(N)[C@H](O)[C@H](C)O2)Oc2ccc(cc2Cl)[C@H]1O
inactive: Activity (Staphylococcus aureus [42])
